Tests used:
Mus musculus [1] = assay: Latency time measured by mouse hot plate test after subcutaneous administration at 200 mg/kg; assay type: functional; set-up: unit: s
Summary of the method: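 Male CF-1 mice, 8 per group, given test agent sc in 0.2 mL ethanol/Tween-80/saline (10/10/80); dose 0.68 mmol (200 mg/kg for capsaicin). Placed on copper surface held at 55 ± 0.5 °C. Paw-response latency (s) reported as group mean ± SD; pretest latency ~5 s.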

Mus musculus [2] = assay: Percentage inhibition in mouse by using Croton oil-inflamed mouse ear test (topical dosing).; assay type: functional; set-up: concentration or dose not given beside the values
Summary of the method: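 Male Cox ICR mice (25–35 g), 10 per group. Left ear given 25 μL of 1% compound in ethanol, repeated ~17 h later; 1 h after that, both ears given 25 μL 2% croton oil. After 4 h, 5 mm ear punches weighed. % inhibition = [(C − T1)/C]×100, using left-minus-right weight differences versus vehicle controls.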

Mus musculus [3] = organism: Mus musculus; assay: Ratio of the number of responders to the number of animals tested; 7/8; assay type: functional
[4] = (§1) Acute toxicity after intraperitoneal dose at 200 mg/kg in mice; assay type: organism-based; set-up: dose 200 mg/kg, route intraperitoneal; settings: mouse, in vivo, ip, read-out: Lethality
Summary of the method: (§2)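 Single intraperitoneal dose at the listed mg/kg; acute toxicity scored as % lethality = number of deaths / number of animals dosed, 7–10 animals per group.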

[5] = Acute toxicity after intraperitoneal dose at 50 mg/kg in mice; assay type: organism-based; set-up: dose 50 mg/kg, route intraperitoneal; settings: mouse, in vivo, ip, read-out: Lethality; summary of the method: as §2
Rattus norvegicus [6] = assay: Percentage analgesia by rat hot plate test after oral administration at 300 mg/kg.; assay type: functional
Summary of the method: (§3)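 Rats fasted 18 h, prescreened on a 55 ± 0.5 °C hot plate (latency <12 s, else lowest <30 s) to set the 0 h value. Groups of 8 dosed orally in sesame oil (1 mL/200 g); latency read at 1.5, 3, 5 h (24 h if persisting). %analgesia = [(LT(t) − LT(0))/(60 − LT(0))]×100, taken at the time of maximal latency.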

Mus musculus [7] = organism: Mus musculus; assay: Ratio of the number of responders to the number of animals tested; 8/8; assay type: functional
[8] = Acute toxicity after intraperitoneal dose at 8 mg/kg in mice; assay type: organism-based; set-up: dose 8 mg/kg, route intraperitoneal; settings: mouse, in vivo, ip, read-out: Lethality; summary of the method: as §2
[9] = Acute toxicity after intraperitoneal dose at 15 mg/kg in mice; assay type: organism-based; set-up: dose 15 mg/kg, route intraperitoneal; settings: mouse, in vivo, ip, read-out: Lethality; summary of the method: as §2
[10] = Acute toxicity after intraperitoneal dose at 100 mg/kg in mice; assay type: organism-based; set-up: dose 100 mg/kg, route intraperitoneal; settings: mouse, in vivo, ip, read-out: Lethality; summary of the method: as §2
Mus musculus [11] = organism: Mus musculus; assay: Ratio of the number of responders to the number of animals tested; 4/8; assay type: functional
Mus musculus [12] = organism: Mus musculus; assay: Ratio of the number of responders to the number of animals tested; 6/6; assay type: functional
Mus musculus [13] = organism: Mus musculus; assay: Ratio of the number of responders to the number of animals tested; 0/8; assay type: functional
Mus musculus [14] = organism: Mus musculus; assay: Ratio of the number of responders to the number of animals tested; 6/8; assay type: functional
Mus musculus [15] = organism: Mus musculus; assay: Ratio of the number of responders to the number of animals tested; 2/8; assay type: functional
[16] = Acute toxicity after intraperitoneal dose at 400 mg/kg in mice; assay type: organism-based; set-up: dose 400 mg/kg, route intraperitoneal; settings: mouse, in vivo, ip, read-out: Lethality; summary of the method: as §2
Mus musculus [17] = assay: as §1; assay type: functional; summary of the method: as §2
Mus musculus [18] = organism: Mus musculus; assay: Ratio of the number of responders to the number of animals tested; 6/7; assay type: functional
Summary of the method: (§4)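 Male CF-1 mice, 8 per group, dosed sc in 0.2 mL ethanol/Tween-80/saline (10/10/80). Latency read on a copper hot plate held at 55 ± 0.5 °C, with a pretest latency of about 5 s; reported as mean latency (s) ± SD. A responder is an animal whose latency exceeds the vehicle-control mean plus 2 SD; response = responders/animals tested.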

Mus musculus [19] = assay: Latency time measured by mouse hot plate test after subcutaneous administration at 40 mg/kg; assay type: functional; summary of the method: as §4
Mus musculus [20] = organism: Mus musculus; assay: Ratio of the number of responders to the number of animals tested; 5/5; assay type: functional
Mus musculus [21] = organism: Mus musculus; assay: Ratio of the number of responders to the number of animals tested; 5/8; assay type: functional
[22] = Acute toxicity after intraperitoneal dose at 50 mg/kg; assay type: organism-based; set-up: dose 50 mg/kg, route intraperitoneal; settings: mouse, in vivo, ip, read-out: Lethality; summary of the method: as §2
Rattus norvegicus [23] = assay: Percentage analgesia by using rat hot plate test after oral administration at 150 mg/kg; assay type: functional; summary of the method: as §3

Structure (SMILES) | Latency (Mus musculus [1]) | Inhibition (Mus musculus [2]) [%] | Analgesia (Rattus norvegicus [6]) [%] | also measured
CCCCCCCCCC(=O)CCCCCCCC(=O)NCc1ccc(O)c(OC)c1 | 11.2 | – | – | –
CCCCC/C=C\CCCCCCCCC(=O)NCc1ccc(O)c(OC)c1 | >48.8 | 79.3 | – | Response (Mus musculus [3]): 7; mortality [4]: 10%
CCCCCCCCCCCCNC(=O)Cc1ccc(O)c(OC)c1 | 5 | 55.3 | – | mortality [5]: 0%
CCCC/C=C/CCCCCCCC(=O)NCc1ccc(O)c(OC)c1 | – | – | 22 | –
COc1cc(CNC(=O)CCCc2ccccc2)ccc1O | 5.6 | 40.9 | – | mortality [5]: 75%
CCCCCCCCC(=O)NCc1ccc(O)c(OC)c1 [NONIVAMIDE] | >31.2 | 72.3 | 17 | Response (Mus musculus [7]): 8; mortality [8]: 50%
CCCCCc1ccc(C(=O)NCc2ccc(O)c(OC)c2)cc1 | 6.9 | 9.3 | – | mortality [5]: 60%
CCCCCCCCCNC(=O)Cc1ccc(O)c(OC)c1 | 22.3 | 80.7 | – | mortality [9]: 86%
CCCCCCCCCC(C)CCCCCCCC(=O)NCc1ccc(O)c(OC)c1 (stereo not drawn) | 26.9 | 88.3 | – | mortality [10]: 40%; Response (Mus musculus [11]): 4
COc1cc(CC(=O)NC2CCCCCCC2)ccc1O | 34.2 | 34.7 | 4 | Response (Mus musculus [12]): 6; mortality [4]: 80%
CCCCCCCC/C=C\CCCCCCCCCCCCCC(=O)NCc1ccc(O)c(OC)c1 | 6.1 | 48 | – | Response (Mus musculus [13]): 0
CCCCCCC(=O)NCc1ccc(O)c(OC)c1 | 29.8 | 33.7 | – | Response (Mus musculus [14]): 6; mortality [5]: 85%
C#CCCCCCCCCC(=O)NCc1ccc(O)c(OC)c1 | 17.1 | 36.4 | 15 | mortality [5]: 90%
CCCCCC/C=C\CCCCCCCCNC(=O)Cc1ccc(O)c(OC)c1 | – | – | 88 | –
CCCCCCCC/C=C/CCCCCCCCNC(=O)Cc1ccc(O)c(OC)c1 | – | – | 95 | –
CCCCCCCCCCCCCC/C=C\CC(=O)NCc1ccc(O)c(OC)c1 | 7.5 | – | – | Response (Mus musculus [13]): 0
CCCCCCCC#CCCCCCCCCC(=O)NCc1ccc(O)c(OC)c1 | >18.6 | 50.3 | 15 | mortality [4]: 70%; Response (Mus musculus [15]): 2
CCCCCCC/C=C\CCCCCCCCC(=O)NCc1ccc(O)c(OC)c1 | >38.5 | 81.7 | 69 | Response (Mus musculus [3]): 7; mortality [16]: 30%
CCCCCCC/C=C\CCCCCCCCCCCCC(=O)NCc1ccc(O)c(OC)c1 | – | 29 | – | mortality [4]: 0%
CCCCCCCCCCCCCCCCCC(=O)NCc1ccc(O)c(OC)c1 | 5.9 | 11.3 | 3 | mortality [5]: 0%; Response (Mus musculus [13]): 0
CCCCC/C=C\CCCCCCCCCCC(=O)NCc1ccc(O)c(OC)c1 | >39.9 | 60 | – | Response (Mus musculus [7]): 8; mortality [4]: 30%
CCCCCCCCCCNC(=O)Cc1ccc(O)c(OC)c1 | 5.3 | 58.1 | – | mortality [9]: 100%
COc1cc(CNC(=O)CCCCCc2ccccc2)ccc1O | 6.2 | 57.6 | – | mortality [5]: 70%
CCCC(=O)NCc1ccc(O)c(OC)c1 | 10.8 | 3.2 | – | mortality [10]: 40%; Response (Mus musculus [11]): 4
CCCCCCCC[C@H]1O[C@@H]1CCCCCCCC(=O)NCc1ccc(O)c(OC)c1 | 10.7 | 26 | – | Lethality (Mus musculus [17]): 60%

Structure (SMILES) | Latency (Mus musculus [1]) | Inhibition (Mus musculus [2]) [%] | Analgesia (Rattus norvegicus [6]) [%] | also measured
CCCCCCCC(=O)NCc1ccc(O)c(OC)c1 | >51.3 | 45.8 | – | Response (Mus musculus [12]): 6; mortality [5]: 90%
CCCCCCCC/C=C\CCCCCCCCNC(=O)Cc1ccc(O)c(OC)c1 | 27.9 | 95.5 | 74 | Response (Mus musculus [3]): 7; mortality [4]: 50%
CCCCCCCCCCC(=O)NCc1ccc(O)c(OC)c1 | 47.7 | 29.6 | – | Response (Mus musculus [3]): 7; mortality [5]: 80%
COc1cc(CNC(=O)CCCC/C=C\C(C)C)ccc1O [ZUCAPSAICIN] | – | 79.5 | 0 | Response (Mus musculus [18]): 6; Latency (Mus musculus [19]): >39.9
CCCCCCC/C=C/CCCCCCCCC(=O)NCc1ccc(O)c(OC)c1 | 7.1 | 10.9 | 37 | mortality [4]: 60%; Response (Mus musculus [13]): 0
CCCCCCCCCC(=O)NCc1ccc(O)c(OC)c1 | >43 | 71.4 | – | mortality [5]: 80%; Response (Mus musculus [20]): 5
C=CCCCCCCCCNC(=O)Cc1ccc(O)c(OC)c1 | 32.4 | 98.9 | 29 | mortality [10]: 90%; Response (Mus musculus [21]): 5
CCCCCCC/C=C\CCCCCCCCCC(=O)NCc1ccc(O)c(OC)c1 | 35.7 | 76.9 | 43 | mortality [4]: 40%
CCCCCCCC[C@H]1O[C@H]1CCCCCCCC(=O)NCc1ccc(O)c(OC)c1 | 13.5 | 54.5 | 5 | mortality [4]: 40%
CCCCCCCCCC/C=C/CCCCCC(=O)NCc1ccc(O)c(OC)c1 | 11.5 | 26.7 | 27 | mortality [4]: 60%; Response (Mus musculus [15]): 2
CCCC/C=C\CCCCCCCCNC(=O)Cc1ccc(O)c(OC)c1 | – | – | 74 | –
C=C(CCCCCCCCC)CCCCCCCC(=O)NCc1ccc(O)c(OC)c1 | >22.8 | 96.2 | 67 | mortality [4]: 60%; Response (Mus musculus [15]): 2
COc1cc(CNC(=O)CCCCCCc2ccccc2)ccc1O | 6.8 | 46.2 | 1 | mortality [5]: 60%
CCCCCC(=O)NCc1ccc(O)c(OC)c1 | 16.8 | 33.6 | – | mortality [5]: 60%; Response (Mus musculus [11]): 4
CCCCC(=O)NCc1ccc(O)c(OC)c1 | 9.6 | 24.2 | – | mortality [10]: 60%; Response (Mus musculus [15]): 2
CCCCCCCNC(=O)Cc1ccc(O)c(OC)c1 | 41.1 | 69.4 | – | mortality [9]: 100%
CCCCCCCCCCCC(=O)NCc1ccc(O)c(OC)c1 | 9.9 | 48.1 | – | mortality [9]: 25%; mortality [22]: 100%; Response (Mus musculus [13]): 0
CCCCC/C=C\C/C=C\CCCCCCCCNC(=O)Cc1ccc(O)c(OC)c1 | – | – | 89 | –
CCCCCCNC(=O)Cc1ccc(O)c(OC)c1 | 40.7 | -5.8 | – | –
CCCCCCCC/C=C\CCCCCCCNC(=O)Cc1ccc(O)c(OC)c1 | – | – | 66 | –
CCCC/C=C/C/C=C\CCCCCCCCC(=O)NCc1ccc(O)c(OC)c1.CCCCC/C=C/C=C\CCCCCCCCC(=O)NCc1ccc(O)c(OC)c1 | >36.6 | 66.8 | 34 | Response (Mus musculus [14]): 6; mortality [4]: 0%
CCCCCCCCCC/C=C\CCCCCC(=O)NCc1ccc(O)c(OC)c1 | 46.1 | 68.4 | 37 | mortality [4]: 30%
CCCCCC/C=C\CCCCCCCCCCNC(=O)Cc1ccc(O)c(OC)c1 | – | – | – | Analgesia (Rattus norvegicus [23]): 62%
COc1cc(CNC(=O)CCCCc2ccccc2)ccc1O | 12.2 | 56.4 | – | mortality [5]: 90%

From ChEMBL document CHEMBL1127051, “Vanilloids. 1. Analogs of capsaicin with antinociceptive and antiinflammatory activity” (J Med Chem, 1993)
